Legend:
Plasmodium yoelii [1] = experiment: Antimalarial activity as reduced parasitaemia (%) against multidrug-resistant Plasmodium yoelii infected Swiss mice (Mus musculus) at 96 mg/kg peroral dose after 4 days; assay type: functional; design: scale not given: the % may be the effect or the level left; conditions: route oral
Summary of the method: (§1)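 Colony-bred Swiss mice (25 ± 1 g) inoculated with 1×10^6 parasitized RBC on day 0, five per dose group. Dosed orally in groundnut oil (0.1 ml), days 0–3, as two divided doses daily. Parasitaemia read from thin blood smears. Day-4 suppression = [(C−T)/C]×100 against the control group; 100% means parasites below the detection limit. β-Arteether was the positive control.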

Mus musculus [2] = experiment: Survival of multidrug-resistant Plasmodium yoelii infected Swiss mice (Mus musculus) at 96 mg/kg, perorally after 28 days; assay type: ADME, organism-based; design: dose 96 mg/kg, route oral; conditions: in vivo, po, 672 h
Summary of the method: (§2)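 Swiss mice (25 ± 1 g) infected on day 0 with 1×10^6 parasitized RBC, five per dose. Given the drug orally in groundnut oil (0.1 ml), split into two daily doses on days 0–3. Parasitaemia followed by thin blood smears from day 4 to 28. Mice surviving beyond day 28 were scored as protected, expressed as the percent of treated mice. β-Arteether was the positive control.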

Plasmodium yoelii [3] = experiment: Antimalarial activity as reduced parasitaemia (%) against multidrug-resistant Plasmodium yoelii infected Swiss mice (Mus musculus) at 48 mg/kg peroral dose after 4 days; assay type: functional; design: scale not given: the % may be the effect or the level left; conditions: route oral; summary of the method: as §1
Plasmodium yoelii [4] = experiment: Antimalarial activity as reduced parasitaemia (%) against multidrug-resistant Plasmodium yoelii infected Swiss mice (Mus musculus) at 24 mg/kg peroral dose after 4 days; assay type: functional; design: scale not given: the % may be the effect or the level left; conditions: route oral
Mus musculus [5] = experiment: Survival of multidrug-resistant Plasmodium yoelii infected Swiss mice (Mus musculus) at 48 mg/kg, perorally after 28 days; assay type: ADME, organism-based; design: dose 48 mg/kg, route oral; conditions: in vivo, po, 672 h; summary of the method: as §2

| SMILES | Activity (Plasmodium yoelii [1]) | Activity (Mus musculus [2]) | Activity (Plasmodium yoelii [3]) | Activity (Plasmodium yoelii [4]) | Activity (Mus musculus [5]) |
| --- | --- | --- | --- | --- | --- |
| C=C(c1ccc(F)cc1)C1COC2(CC[C@@]3(C)C(CC[C@H]4[C@@H]5CC[C@H]([C@H](C)CCCC(C)C)[C@@]5(C)CC[C@@H]43)C2)OO1 (stereo partly specified) | 14.8% | Not Active | – | – | – |
| C=C(c1ccc(Cl)cc1)C1COC2(CC[C@@]3(C)C(CC[C@H]4[C@@H]5CC[C@H]([C@H](C)CCCC(C)C)[C@@]5(C)CC[C@@H]43)C2)OO1 (stereo partly specified) | 43.4% | Not Active | – | – | – |
| C=C(c1ccc(OC)cc1)C1COC2(CC[C@@]3(C)C(CC[C@@H]4[C@@H]3CC[C@@]3(C)[C@H]4OCC34CC[C@@H](C)CO4)C2)OO1 (stereo partly specified) | 36.1% | Not Active | – | – | – |
| C=C(c1ccc(F)cc1)C1COC2(CC[C@@]3(C)C(CC[C@H]4[C@@H]5CC[C@H](C(C)=O)[C@@]5(C)CC[C@@H]43)C2)OO1 (stereo partly specified) | 100% | – | 100% | – | – |
| C=C(c1ccc(Br)cc1)C1COC2(CC[C@@]3(C)C(CC[C@H]4[C@@H]5CC[C@H](C(C)=O)[C@@]5(C)CC[C@@H]43)C2)OO1 (stereo partly specified) | 100% | – | 100% | – | – |
| C=C(c1ccccc1)C1COC2(CC[C@@]3(C)C(CC[C@@H]4[C@@H]3CC[C@]3(C)C([C@H](C)CCCC(C)C)CC[C@@H]43)C2)OO1 (stereo partly specified) | 73% | Not Active | – | – | – |
| C=C(c1ccc(C)cc1)C1COC2(CC[C@@]3(C)C(CC[C@H]4[C@@H]5CC[C@H]([C@H](C)CCCC(C)C)[C@@]5(C)CC[C@@H]43)C2)OO1 (stereo partly specified) | 27.4% | Not Active | – | – | – |
| C=C(c1ccc(Br)cc1)C1COC2(CC[C@@]3(C)C(CC[C@H]4[C@@H]5CC[C@H]([C@H](C)CCCC(C)C)[C@@]5(C)CC[C@@H]43)C2)OO1 (stereo partly specified) | 26.1% | Not Active | – | – | – |
| C=C(c1ccc(Cl)cc1)C1COC2(CC[C@@]3(C)C(CC[C@H]4[C@@H]5CC[C@H](C(C)=O)[C@@]5(C)CC[C@@H]43)C2)OO1 (stereo partly specified) | 100% | – | 100% | – | – |
| C=C(c1ccc(OC)cc1)C1COC2(CC[C@@]3(C)C(CC[C@H]4[C@@H]5CC[C@H]([C@H](C)CCCC(C)C)[C@@]5(C)CC[C@@H]43)C2)OO1 (stereo partly specified) | 53.5% | Not Active | – | – | – |
| C=C(c1ccc(OC)cc1)C1COC2(CC[C@@]3(C)C(CC[C@H]4[C@@H]5CC[C@H](C(C)=O)[C@@]5(C)CC[C@@H]43)C2)OO1 (stereo partly specified) | 100% | Active | 100% | – | – |
| C=C(c1ccc(C)cc1)C1COC2(CC[C@@]3(C)C(CC[C@@H]4[C@@H]3CC[C@@]3(C)[C@H]4OCC34CC[C@@H](C)CO4)C2)OO1 (stereo partly specified) | 50.7% | Not Active | – | – | – |
| C=C(c1ccc(F)cc1)C1COC2(CC[C@@]3(C)C(CC[C@@H]4[C@@H]3CC[C@@]3(C)[C@H]4OCC34CC[C@@H](C)CO4)C2)OO1 (stereo partly specified) | 45.1% | Not Active | – | – | – |
| C=C(c1ccc(Cl)cc1)C1COC2(CC[C@@]3(C)C(CC[C@@H]4[C@@H]3CC[C@@]3(C)[C@H]4OCC34CC[C@@H](C)CO4)C2)OO1 (stereo partly specified) | 71.7% | Not Active | – | – | – |
| C=C(c1ccccc1)C1COC2(CC[C@@]3(C)C(CC[C@H]4[C@@H]5CC[C@H](C(C)=O)[C@@]5(C)CC[C@@H]43)C2)OO1 (stereo partly specified) | 100% | – | 100% | – | – |
| C=C(c1ccc(C)cc1)C1COC2(CC[C@@]3(C)C(CC[C@H]4[C@@H]5CC[C@H](C(C)=O)[C@@]5(C)CC[C@@H]43)C2)OO1 (stereo partly specified) | 100% | – | 100% | – | – |
| CCO[C@H]1O[C@@H]2O[C@@]3(C)CC[C@H]4[C@H](C)CC[C@@H]([C@H]1C)[C@@]24OO3 [ARTEMOTIL] | – | – | 100% | 100% | Active |

Source: ChEMBL document CHEMBL1149549, “Orally active antimalarials: synthesis and bioevaluation of a new series of steroid-based 1,2,4-trioxanes against multi-drug resistant malaria in mice” (Bioorg Med Chem Lett, 2007)
